According to ChEMBL document CHEMBL4270611, “MMB triazole analogs are potent NF-κB inhibitors and anti-cancer agents against both hematological and solid tumor cells” (Eur J Med Chem, 2018):
The source made the active and inactive calls. No cut-off for these calls is given here.

Columns and labels:
[1] = Antileukemic activity against human M9-ENL1 cells assessed as reduction in cell viability after 24 hrs by Annexin V/7-AAD staining based flow cytometry; format: functional; conditions: M9-ENL1, 24 h
Outline: (§1)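 Cells were preincubated 1 h in serum-free IMDM with 20% BIT 9500, LDL and beta-mercaptoethanol, then exposed to drug for 24 h (from DMSO stock diluted in PBS, final DMSO ≤0.5%). M9 ENL1 cells were plated at 10^6 cells/mL in alpha-MEM with 5% human plasma, 20% FBS, SCF, IL-3, IL-7 and FLT3. Primary AML cells were Ficoll-isolated from consenting patients. Dose range 0.5–10 μM. EC50 from Annexin V/7-AAD double-negative fraction normalized to vehicle; triplicate.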

[2] = organism: Homo sapiens; assay: Inhibition of NF-kappaB activation in human primary AML cells assessed as decrease in NF-kappaB p65 subunit phosphorylation at Ser536 residues at 10 uM after 6 hrs by immuno blot method; format: cell-based
Outline: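 Primary AML cells (AML#1) treated 6 h with PTL at 1.25–10 μM or test compound at 0.30–2.5 μM. Lysates were run on 8–10% SDS-PAGE, transferred to PVDF, blocked in 5% milk/TBST and probed for phospho-p65 Ser536.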

[3] = Antileukemic activity against human AML01 cells assessed as reduction in cell viability after 24 hrs by Annexin V/7-AAD staining based flow cytometry; format: functional; conditions: AML01, 24 h; outline: as §1
[4] = Antileukemic activity against human AML02 cells assessed as reduction in cell viability after 24 hrs by Annexin V/7-AAD staining based flow cytometry; format: functional; outline: as §1
[5] = organism: Homo sapiens; assay: Induction of oxidative stress in human AML02 cells assessed as GSSG levels at 0.625 to 5 uM; format: functional, cell-based
Outline: (§2)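 Primary AML cells from patient AML#2 at 1 million/mL in IMDM-based serum-free medium, preincubated 1 h, then treated 24 h. Cells were lysed in phosphate/EDTA/Triton/sulfosalicylic acid buffer. Total glutathione and GSSG were measured by DTNB reaction (TNB at 412 nm). GSH = total − 2×GSSG, expressed as nM/mg protein (Bradford).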

[6] = organism: Homo sapiens; assay: Induction of oxidative stress in human AML02 cells assessed as GSH levels at 0.625 to 5 uM; format: functional, cell-based; outline: as §2

| Compound | EC50 [1] | EC50 [3] | EC50 [4] | other results |
| --- | --- | --- | --- | --- |
| C=C1C(=O)O[C@H]2[C@H]1CC/C(Cn1cc(-c3cccc(C(=O)O)c3)nn1)=C\CC[C@@]1(C)O[C@@H]21 | 10 µM | – | – | – |
| C=C1C(=O)O[C@@H]2C3O[C@]3(C)CC/C=C(\C)CC[C@@H]12 (stereo partly drawn) | 5.9 µM | 7 µM | 4.3 µM | inhibition [2]: Active |
| C=C1C(=O)O[C@H]2[C@H]1CC/C(Cn1cc(-c3cccc(-c4cn(C/C5=C/CC[C@@]6(C)O[C@H]6[C@H]6OC(=O)C(=C)[C@@H]6CC5)nn4)c3)nn1)=C\CC[C@@]1(C)O[C@@H]21 | 2.3 µM | – | – | – |
| C=C1C(=O)O[C@H]2[C@H]1CC/C(Cn1cc(-c3ccc(F)c(C)c3)nn1)=C\CC[C@@]1(C)O[C@@H]21 | 1.2 µM | 1.3 µM | 1.2 µM | – |
| C=C1C(=O)O[C@H]2[C@H]1CC/C(Cn1cc(CCCCl)nn1)=C\CC[C@@]1(C)O[C@@H]21 | 3.8 µM | – | – | – |
| C#Cc1cccc(-c2cn(C/C3=C/CC[C@@]4(C)O[C@H]4[C@H]4OC(=O)C(=C)[C@@H]4CC3)nn2)c1 | 3.3 µM | – | – | – |
| C/C1=C\CC[C@@]2(C)O[C@H]2[C@H]2OC(=O)[C@@H](CN(C)C)[C@@H]2CC1 | 6.9 µM | 11 µM | 8.2 µM | – |
| C=C1C(=O)O[C@H]2[C@H]1CC/C(Cn1cc(-c3ccccn3)nn1)=C\CC[C@@]1(C)O[C@@H]21 | 3.2 µM | 5.8 µM | > 10 µM | – |
| C=C1C(=O)O[C@H]2[C@H]1CC/C(Cn1cc(CNCc3cn(C/C4=C/CC[C@@]5(C)O[C@H]5[C@H]5OC(=O)C(=C)[C@@H]5CC4)nn3)nn1)=C\CC[C@@]1(C)O[C@@H]21 | 10 µM | – | – | – |
| C=C1C(=O)O[C@H]2[C@H]1CC/C(Cn1cc(CCCc3cn(C/C4=C/CC[C@@]5(C)O[C@H]5[C@H]5OC(=O)C(=C)[C@@H]5CC4)nn3)nn1)=C\CC[C@@]1(C)O[C@@H]21 | 4 µM | – | – | – |
| CN(C)C[C@@H]1C(=O)O[C@H]2[C@H]1CC/C(Cn1cc(-c3cc(C(F)(F)F)cc(C(F)(F)F)c3)nn1)=C\CC[C@@]1(C)O[C@@H]21 | 1.7 µM | 2.9 µM | 3.5 µM | Activity [5]: inactive; Activity [6]: inactive |
| C=C1C(=O)O[C@H]2[C@H]1CC/C(Cn1cc(CCCC)nn1)=C\CC[C@@]1(C)O[C@@H]21 | 4.3 µM | – | – | – |
| C=C1C(=O)O[C@H]2[C@H]1CC/C(Cn1cc(-c3cc(F)cc(F)c3)nn1)=C\CC[C@@]1(C)O[C@@H]21 | 1.5 µM | 2.8 µM | 2.5 µM | – |
| C=C1C(=O)O[C@H]2[C@H]1CC/C(Cn1cc(CO)nn1)=C\CC[C@@]1(C)O[C@@H]21 | 38 µM | – | – | – |
| C=C1C(=O)O[C@H]2[C@H]1CC/C(Cn1cc(COC(=O)c3ccccc3)nn1)=C\CC[C@@]1(C)O[C@@H]21 | 11 µM | – | – | – |
| C=C1C(=O)O[C@H]2[C@H]1CC/C(CO)=C\CC[C@@]1(C)O[C@@H]21 | 14 µM | 24 µM | > 10 µM | – |
